Activity calls are given as the source filed them. No cut-off for these calls is given here.
Assays:
[1] = biological target: T1, Bifunctional dihydrofolate reductase-thymidylate synthase (Toxoplasma gondii) (UniProt Q07422); test: (§1) Inhibition of Toxoplasma gondii TS-DHFR by Michaelis-Menten plot analysis in presence of bovine serum albumin
T1 sequence (whole entry): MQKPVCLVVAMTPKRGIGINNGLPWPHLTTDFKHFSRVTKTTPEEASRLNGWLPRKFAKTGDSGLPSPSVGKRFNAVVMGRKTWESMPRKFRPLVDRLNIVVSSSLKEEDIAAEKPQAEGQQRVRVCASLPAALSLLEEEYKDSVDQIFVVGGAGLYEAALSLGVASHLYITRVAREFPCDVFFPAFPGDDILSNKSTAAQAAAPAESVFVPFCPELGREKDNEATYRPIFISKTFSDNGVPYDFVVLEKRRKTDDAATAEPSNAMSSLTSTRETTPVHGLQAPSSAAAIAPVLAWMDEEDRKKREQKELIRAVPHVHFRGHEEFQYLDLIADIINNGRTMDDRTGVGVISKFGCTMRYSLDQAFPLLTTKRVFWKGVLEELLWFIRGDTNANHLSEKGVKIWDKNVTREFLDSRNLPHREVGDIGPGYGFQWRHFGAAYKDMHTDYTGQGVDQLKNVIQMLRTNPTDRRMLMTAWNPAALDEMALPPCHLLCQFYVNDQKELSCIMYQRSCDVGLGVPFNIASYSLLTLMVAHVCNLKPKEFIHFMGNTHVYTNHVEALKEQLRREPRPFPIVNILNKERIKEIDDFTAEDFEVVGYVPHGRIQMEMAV
Summary of the method: (§2)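 Promiscuity (aggregation) check: TgTS-DHFR was preincubated with 0.1 mg/mL BSA before inhibitor was added. TS inhibitory potency was then determined.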

[2] = biological target: T2, Bifunctional dihydrofolate reductase-thymidylate synthase (Toxoplasma gondii, UniProt Q07422); test: Inhibition of Toxoplasma gondii TS-DHFR using methylenetetrahydrofolate/dUMP as sustrate
T2 sequence (Q07422 whole entry): T1 sequence (whole entry)
Summary of the method: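 T. gondii TS-DHFR was preincubated with dUMP before compound was added. TS activity was measured across varying compound concentrations. Data were fit to a Michaelis-Menten curve for IC50. Duplicate points; SD between repeats.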

[3] = biological target: T2, Bifunctional dihydrofolate reductase-thymidylate synthase; test: Inhibition of Toxoplasma gondii TS-DHFR using methylenetetrahydrofolate/dUMP as sustrate preincubated for 10 mins followed by substrate addition
Summary of the method: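 T. gondii TS activity at varying compound concentrations. Compound was mixed with apo TS-DHFR, with no dUMP preincubation. Data were fit to a Michaelis-Menten curve to give IC50. Points in duplicate; SD between repeats.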

[4] = biological target: T1, Bifunctional dihydrofolate reductase-thymidylate synthase (Toxoplasma gondii); test: Noncompetitive inhibition of Toxoplasma gondii TS-DHFR using methylenetetrahydrofolate as substrate at 25 uM by Michaelis-Menten plot analysis
[5] = biological target: T2, Bifunctional dihydrofolate reductase-thymidylate synthase; test: as §1; summary of the method: as §2
[6] = biological target: T3, Dihydrofolate reductase (Homo sapiens) (UniProt P00374); test: Inhibition of DHFR (unknown origin)
T3 sequence (whole entry): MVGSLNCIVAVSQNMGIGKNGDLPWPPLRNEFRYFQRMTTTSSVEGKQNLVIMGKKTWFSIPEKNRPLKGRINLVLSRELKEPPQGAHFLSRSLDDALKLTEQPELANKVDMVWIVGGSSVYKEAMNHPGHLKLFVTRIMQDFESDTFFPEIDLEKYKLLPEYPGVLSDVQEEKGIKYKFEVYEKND

[7] = biological target: T1, Bifunctional dihydrofolate reductase-thymidylate synthase (Toxoplasma gondii); test: Mixed type inhibition of Toxoplasma gondii TS-DHFR using dUMP as substrate at 25 uM by Michaelis-Menten plot analysis

Structure (SMILES)	inhibition [1]	IC50 [2]	IC50 [3]	inhibition [4]	IC50 [5]	inhibition [6]	inhibition [7]
O=C(Nc1ccccc1)OCc1ccc(-c2cc(C(F)(F)F)cc(C(F)(F)F)c2)o1	inactive	190 µM	54 µM	–	–	–	–
COC(=O)Nc1nc2cc(-c3nnc(O)c4ccccc34)ccc2[nH]1	–	142 µM	51 µM	Active	139 µM	inactive	Active

From ChEMBL document CHEMBL3112437, “Virtual screening reveals allosteric inhibitors of the Toxoplasma gondii thymidylate synthase-dihydrofolate reductase” (Bioorg Med Chem Lett, 2014)
